Sampled rows, rich in hits. Any-hit rate of the full collection: about 1.4%.
DDE Tn7 FP inh = inhibitors of Tn7 peptide binding to human fibrin DD(E); FP displacement of FITC-Tn7 peptide from fibrin DD(E); 0% = median of compound wells per plate; P02675; inhibition, % at 8.3 µM; actives 0.13% (n = 370,000);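 active = inhibition above the mean of compounds falling within the control limits plus 3 SD of them, cut at about 14% in these data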;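 note: 0% = plate median of compound wells and 100% = 10 µM Aha-Tn7 peptide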
Target sequence (P02675 whole entry, looked up): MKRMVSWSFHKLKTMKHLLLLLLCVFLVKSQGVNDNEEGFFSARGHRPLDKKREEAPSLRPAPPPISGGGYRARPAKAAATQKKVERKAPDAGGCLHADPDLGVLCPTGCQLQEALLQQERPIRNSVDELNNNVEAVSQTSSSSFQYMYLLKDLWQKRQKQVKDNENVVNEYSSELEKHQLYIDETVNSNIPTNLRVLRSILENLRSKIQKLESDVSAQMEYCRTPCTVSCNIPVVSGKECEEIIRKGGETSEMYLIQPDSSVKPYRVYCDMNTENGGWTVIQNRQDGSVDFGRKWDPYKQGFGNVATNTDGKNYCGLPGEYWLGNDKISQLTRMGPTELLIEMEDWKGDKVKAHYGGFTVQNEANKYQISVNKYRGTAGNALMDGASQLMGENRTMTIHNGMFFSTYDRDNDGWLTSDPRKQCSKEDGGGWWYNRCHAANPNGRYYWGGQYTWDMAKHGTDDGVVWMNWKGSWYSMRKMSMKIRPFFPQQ
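Assay system: Human fibrin DD(E) protein | Medium: Tris buffer with calcium and detergent, pH 7.8 | Reagent: 0.1 µM fluorescent Tn7 | Compound dosing: Single point at 8.3 µM | Times: 10 min preincubation, 3 h with tracer, room temperature | Detection: Fluorescence polarization of the labelled Tn7 tracer | Controls: Aha-Tn7 high control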
Arr AP2 block = blocks beta-arrestin peptide binding to AP2 adaptin; FITC-arrestin peptide / GST-AP2 beads, flow cytometry; AP2 beta2 appendage carries R879A mutation; inhibition, % at 10 µM; actives 0.31% (n = 340,000); AID 504490;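 active = inhibition above a set limit, near 3 SD of compounds lacking own fluorescence, cut at about 54% in these data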;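 note: plate controls were DMSO wells for no effect and 5 µM unlabelled arrestin peptide for full effect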
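Measured by: flow cytometry, FL1 (488/535 nm); Material: AP2 appendage R879A on GSH beads; Evaluation: percent response; Timing: pre-incubation 12 min, peptide binding 1 h, room temperature; Also added: 50 nM FITC-arrestin peptide; Medium: PBS with 0.05% Tween 20 and 0.1% BSA.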
Tn6 DDE FP = DD(E)-Tn6 binding inhibition, primary FP screen | P02675 | Fibrin DD(E) TRITC-Tn6 fluorescence polarization displacement | inhibition, % at 8.3 µM | actives 0.21% (n = 370,000);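 active = inhibition above a per-campaign cutoff: mean of compounds within control limits plus 3 SD, cut at about 15% in these data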;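 note: 0% = median of all compound wells on the plate and 100% = blocking peptide control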
CAL PDZ FP-1 = blocks peptide binding to the human CAL PDZ domain; inhibition, % at 24.9 µM; actives 0.92% (n = 300,000); purified CAL PDZ, TMR-peptide fluorescence polarization, 1 h; Q9HD26;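 active = mean inhibition of at least 30% with at least half of replicates also reaching 30%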;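 note: 0% = DMSO neutral control and 100% = excess unlabeled competitor peptide PRC23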
CAL PDZ FP-2 = blocks peptide binding to human CAL PDZ domain | Q9HD26 | purified CAL PDZ, TMR-peptide fluorescence polarization, 1 h | inhibition, % at 20 µM | actives 0.02% (n = 330,000) | AID 504414;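 active = highest replicate inhibition of at least 40%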;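 note: plate controls were DMSO neutral control wells for no effect and unlabeled competitor peptide control wells for full effect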
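Read-out basis: mP drop reported as inhibition | Assay system: Tagged CAL PDZ protein CerCALP, purified | Benchmarks: Unlabelled peptide for full inhibition, DMSO wells as neutral | Schedule: 1 h incubation at room temperature before polarization reading | Buffer or medium: Sodium phosphate/NaCl buffer pH 7.4 with TCEP, IgG, Thesit | Doses: Single point, 20 µM | Measured by: Fluorescence polarization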
An asterisk follows results filed as active.

`CCOC(=O)c1oc2cccc(O)c2c1C` gave DDE Tn7 FP inh -3.3, Arr AP2 block 11.5, Tn6 DDE FP -2.4, CAL PDZ FP-1 -1.1 and CAL PDZ FP-2 -0.8.
`COc1ccc(CCNC(=O)CCn2c(=O)c3cccn3c3ccc(F)cc32)c(OC)c1OC` gave DDE Tn7 FP inh -7.3, Arr AP2 block 1.9, Tn6 DDE FP -0.1, CAL PDZ FP-1 117.8* and CAL PDZ FP-2 -1.1.
`CC(c1ccccc1)n1c(SCC(=O)N2CC(=O)Nc3ccccc32)nc2ccccc2c1=O` (stereo not given) gave DDE Tn7 FP inh 2.4, Arr AP2 block -1.0, Tn6 DDE FP -5.2, CAL PDZ FP-1 -3.9 and CAL PDZ FP-2 -2.4.
For O=C(CN1CC(=O)Oc2ccccc21)OCC(=O)c1cccc(Br)c1 the results were Arr AP2 block 58.3*, CAL PDZ FP-1 -1.3 and CAL PDZ FP-2 -0.2.
`CCCC[C@H](C(=O)N(CC)c1ccccc1)[C@@H](O)c1ccc(C(C)=O)cc1` gave DDE Tn7 FP inh -3.8 and Tn6 DDE FP -3.8.
For Cc1ccc(NC(=O)CSc2nc3nc(C)cc(C)c3c(=O)[nH]2)cc1 the results were DDE Tn7 FP inh -1.8, Arr AP2 block 1.2, Tn6 DDE FP 7.2 and CAL PDZ FP-1 37.3*.
Screening CN1CCC(OC(=O)COc2ccc(F)cc2)CC1 returned DDE Tn7 FP inh 4.8, Arr AP2 block 4.5, Tn6 DDE FP 11.7, CAL PDZ FP-1 47.3* and CAL PDZ FP-2 11.2.
`O=C(CC1SCCNC1=O)Nc1cccc(Cl)c1` (stereo not given) gave DDE Tn7 FP inh -1.9, Arr AP2 block -8.8, Tn6 DDE FP -6.7, CAL PDZ FP-1 -1.9 and CAL PDZ FP-2 -0.6.
For CCOC(=O)C1CCN(C(=O)CCS(=O)(=O)c2ccc3c(c2)CCN3C(C)=O)CC1 the results were DDE Tn7 FP inh 7.2, Arr AP2 block -2.6, Tn6 DDE FP -3.5, CAL PDZ FP-1 -4.5 and CAL PDZ FP-2 -0.5.
CC(=O)c1cccc(NC(=O)CCNC(=O)c2cccc(C)c2)c1 was read as DDE Tn7 FP inh -5.1, Arr AP2 block 28.7, Tn6 DDE FP 4.1, CAL PDZ FP-1 70.6* and CAL PDZ FP-2 -1.1.
Screening O=C(Oc1c(CN2CCOCC2)cc(Cl)c2cccnc12)c1ccccc1 returned DDE Tn7 FP inh -1.9, Arr AP2 block -7.9, Tn6 DDE FP -9.1, CAL PDZ FP-1 47.4* and CAL PDZ FP-2 -0.3.
`O=C(C=C1CCN(c2ncc(C(F)(F)F)cc2Cl)CC1)NNC(=O)Nc1ccccc1` gave DDE Tn7 FP inh -11.7, Arr AP2 block -1.3, Tn6 DDE FP -2.3, CAL PDZ FP-1 1.7 and CAL PDZ FP-2 -1.4.
Screening CN(C)S(=O)(=O)c1ccc(N2CCCC2)c(C(=O)NNC(=O)c2ccc(Br)cc2)c1 returned DDE Tn7 FP inh 2.3, Arr AP2 block 20.5, Tn6 DDE FP 6.9, CAL PDZ FP-1 -4.5 and CAL PDZ FP-2 -3.8.
Screening O=C(c1ccccc1)C1CCN(c2ncnc3sccc23)CC1 returned DDE Tn7 FP inh -2.7 and Tn6 DDE FP -0.6.
For Cc1ccc(CNC(=O)C(c2ccccc2)c2ccccc2)cc1 the results were DDE Tn7 FP inh -3.6, Arr AP2 block 4.1, Tn6 DDE FP 5.2, CAL PDZ FP-1 94.2* and CAL PDZ FP-2 -0.4.
`COc1cccc2c1C(=O)c1c(O)c3c(c(O)c1C2=O)C[C@](O)(C(C)=O)C[C@H]3O[C@@H]1C[C@@H](N)[C@@H](O)[C@@H](C)O1` gave DDE Tn7 FP inh 24.7*, Arr AP2 block 32.1, Tn6 DDE FP active, CAL PDZ FP-1 10.1 and CAL PDZ FP-2 14.0.
COc1ccc(Br)cc1CNc1ccc2[nH]c(=O)[nH]c2c1 was read as DDE Tn7 FP inh 6.7, Arr AP2 block 17.3, Tn6 DDE FP 5.6, CAL PDZ FP-1 67.4* and CAL PDZ FP-2 -1.0.
O=C(Nc1ccc(S(=O)(=O)N2CCCC2)cc1)c1ccc(OCC2CCCO2)cc1 (stereo not given) was read as DDE Tn7 FP inh 7.6, Arr AP2 block -14.2, Tn6 DDE FP -0.5, CAL PDZ FP-1 52.6* and CAL PDZ FP-2 -3.2.
`O=C(CN1C(=O)NC2NC(=O)NC21)NC1CCCCC1` (stereo not given) gave DDE Tn7 FP inh -5.3, Arr AP2 block 2.1, Tn6 DDE FP -3.4, CAL PDZ FP-1 38.9* and CAL PDZ FP-2 -5.4.
Screening Cc1noc(C)c1S(=O)(=O)N1CCN(S(=O)(=O)c2ccccc2C#N)CC1 returned DDE Tn7 FP inh -0.3, Arr AP2 block 19.0, Tn6 DDE FP -3.3, CAL PDZ FP-1 33.9* and CAL PDZ FP-2 -1.9.
C=CCOc1ccc2ccccc2c1/C=N/O was read as DDE Tn7 FP inh 6.0, Arr AP2 block -1.9, Tn6 DDE FP 3.7, CAL PDZ FP-1 -5.0 and CAL PDZ FP-2 -2.3.
Screening C/C(=C\C(=O)O)C12CC3CC(CC(C3)C1)C2 returned DDE Tn7 FP inh -7.2, Arr AP2 block -6.8, Tn6 DDE FP -5.8 and CAL PDZ FP-1 30.9*.
For CN(C)CCNc1nc(S(=O)(=O)c2ccccc2)c(Cl)s1 the results were DDE Tn7 FP inh -2.2, Arr AP2 block 16.5, Tn6 DDE FP -4.8, CAL PDZ FP-1 82.6* and CAL PDZ FP-2 -0.9.
For CCN(C(=O)CN1C(=O)/C(=C/c2ccccc2)SC1=S)C1CCS(=O)(=O)C1 (stereo not given) the results were DDE Tn7 FP inh 2.9, Arr AP2 block -0.5, Tn6 DDE FP -3.5, CAL PDZ FP-1 71.9* and CAL PDZ FP-2 0.4.
Screening CCn1c(=S)[nH]c2sc3c(c2c1=O)CCCC3 returned DDE Tn7 FP inh -2.5, Arr AP2 block 19.5, Tn6 DDE FP -1.6 and CAL PDZ FP-2 -1.0.
Screening O=C(/C=C/c1ccccc1)CC(=O)c1ccccc1 returned DDE Tn7 FP inh 6.0, Arr AP2 block 9.6, Tn6 DDE FP -10.5, CAL PDZ FP-1 -5.1 and CAL PDZ FP-2 -1.4.
For CN(C)C(=O)CSc1nc2cc(S(=O)(=O)N3CCOCC3)ccc2o1 the results were DDE Tn7 FP inh 1.9, Arr AP2 block -18.3, Tn6 DDE FP 3.7, CAL PDZ FP-1 90.3* and CAL PDZ FP-2 -0.1.
Screening Nn1c(SCc2cccc3ccccc23)nnc1-c1cc(-c2ccc(F)cc2)n[nH]1 returned DDE Tn7 FP inh -2.6 and Tn6 DDE FP -1.9.
`Cc1cccc(CNC(=O)NC2CCCCN(Cc3cccc(Cl)c3)C2=O)c1` (stereo not given) gave DDE Tn7 FP inh -3.2 and Tn6 DDE FP -6.2.
COc1ccccc1C(=O)NCCC(=O)NCC1CCCCC1 was read as DDE Tn7 FP inh -0.9, Arr AP2 block 5.5, Tn6 DDE FP 0.7, CAL PDZ FP-1 79.4* and CAL PDZ FP-2 5.1.
Screening O=[N+]([O-])c1ncccc1OCCOc1ccc(Cl)cc1Cl returned DDE Tn7 FP inh 5.0 and Tn6 DDE FP 5.3.
For COCCn1c(SCC(=O)NCc2ccco2)nnc1C(C)C the results were DDE Tn7 FP inh 1.2, Arr AP2 block -6.1, Tn6 DDE FP 7.2 and CAL PDZ FP-1 -6.2.
